Source: PubChem BioAssay
PKA-R1A act: activators of PKA-R1A complex; 340,000 tested, 0.083% active; AID 504707; PKA-R1A dissociation, Cy5-IP20 fluorescence polarization; scaled: DMSO 0%, 113 µM cGMP 100%; P00514+P68181; activation, % at 11.4 µM;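 active means percent activation above the mean of all tested compounds plus 3 SD, cut at about 19% in these data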;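 further: higher means more PKAc released from R1A so a rise in polarization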
PG9 Ab binder: PG9 antibody binding by small molecule; inhibition, % at 6.7 µM; TR-FRET gp120-PG9 antibody binding; 360,000 tested, 0.43% active; in the data active means inhibition above about 8.5%
NR2E3 ag-1: human photoreceptor-specific nuclear receptor agonism; CHO-S Gal4-NCOR/VP16-NR2E3 two-hybrid, luciferase; inhibition of corepressor binding, % at 3.98 µM; 360,000 tested, 0.35% active;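 active means inhibition above the mean of all tested compounds plus 3 SD, cut at about 70% in these data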;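 further: higher means lower luciferase signal from less NR2E3 corepressor binding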
NR2E3 ag-2: agonists of human nuclear receptor NR2E3 | AID 2300 | 320,000 tested, 0.12% active | GST-NR2E3/biotin-RetCOR TR-FRET, 1536-well | inhibition of corepressor binding, % at 4.78 µM | Q9Y5X4;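 active means percent inhibition above the cutoff of mean plus 3 SD of all tested compounds, set per screening campaign, cut at about 20% in these data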
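System: GST-tagged NR2E3 plus biotinylated RetCOR corepressor; Amount: 1.35 nM GST-tagged NR2E3 final; Dosing: single nominal compound dose of 4.8 µM; Schedule: 5 h incubation at 4 °C; Technique: TR-FRET with europium anti-GST and streptavidin-D2, 340 nm excitation; Controls: biotin wells as high control, 0.6% DMSO wells as low control.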
PKA-R2B activ: PKA-R2B complex activation. P22694+P31323. PKA-R2B holoenzyme dissociation, Cy5-IP20 fluorescence polarization; R2B truncated from residue 108, S112A mutant; 0% DMSO only, 100% 113 µM cGMP. activation, % at 11.4 µM. 340,000 tested, 0.079% active;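 active means activation above a cutoff set at the mean over all compounds plus 3 SD, cut at about 18% in these data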;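 further: higher means more holoenzyme dissociation and a rise in polarization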
NR1D1 modulator: modulators of human Rev-erb alpha DNA binding; P20393; Rev-erbα–FITC-DNA binding, fluorescence polarization, 90 min; activity, % at 10 µM; 370,000 tested, 0.79% active;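 active means activity above about 14%, limit read from the data; passing the limit was not always enough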
Target sequence (P20393 whole entry, looked up): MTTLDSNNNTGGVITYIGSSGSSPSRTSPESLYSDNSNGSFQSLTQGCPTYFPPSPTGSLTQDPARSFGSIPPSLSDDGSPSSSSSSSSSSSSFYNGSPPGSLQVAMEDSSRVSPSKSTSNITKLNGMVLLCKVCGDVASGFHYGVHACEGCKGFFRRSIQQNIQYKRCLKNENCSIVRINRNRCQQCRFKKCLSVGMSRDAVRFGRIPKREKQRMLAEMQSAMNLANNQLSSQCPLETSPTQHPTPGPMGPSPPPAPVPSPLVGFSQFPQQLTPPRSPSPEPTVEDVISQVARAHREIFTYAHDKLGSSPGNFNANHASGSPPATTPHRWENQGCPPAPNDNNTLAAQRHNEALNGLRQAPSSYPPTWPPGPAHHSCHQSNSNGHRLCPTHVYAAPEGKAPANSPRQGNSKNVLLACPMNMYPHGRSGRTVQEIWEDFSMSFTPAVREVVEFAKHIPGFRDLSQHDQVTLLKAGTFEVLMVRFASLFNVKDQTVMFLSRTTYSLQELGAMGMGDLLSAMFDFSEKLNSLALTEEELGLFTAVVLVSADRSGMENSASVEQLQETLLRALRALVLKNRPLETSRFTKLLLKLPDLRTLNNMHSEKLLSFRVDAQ
NR2E3 ag confirm: NR2E3 agonism confirmed in two-hybrid assay. inhibition, % at 3.98 µM. AID 624378. CHO-S mammalian two-hybrid NR2E3-NCOR, luciferase luminescence. shares compounds with NR2E3 ag-1. 2,300 tested, 51% active;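 active means average inhibition above a cutoff equal to the mean inhibition of all tested compounds plus one SD, cut at about 70% in these data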
VP16 counter: GAL4-VP16 reporter inhibition in NR2E3 agonist counterscreen. shares compounds with NR2E3 ag-1. CHO-S GAL4-VP16 luciferase reporter, luminescence. inhibition, % at 3.98 µM. 2,300 tested, 29% active;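 active means mean inhibition above a cutoff equal to the average over all tested compounds plus one standard deviation, cut at about 70% in these data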;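 further: luciferase from a UAS reporter driven by GAL4-VP16 transactivation; higher means less reporter light so more repression of VP16 activity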
PG9 bind confirm: confirmation of small molecules binding HIV-1 gp120 antibody PG9 | shares compounds with PG9 Ab binder | TR-FRET PG9 antibody binding, biochemical | inhibition, % at 6.7 µM | 1,500 tested, 90% active; in the data active means inhibition above about 9%
PGV04 counter: PGV04 control antibody binding, counter-screen. shares compounds with PG9 Ab binder. TR-FRET PGV04 antibody-gp120 binding, biochemical. inhibition, % at 6.7 µM. 1,500 tested, 95% active; in the data active means inhibition above about 9.5%
NR1D1 mod conf: Rev-erb alpha (human) modulation, hit confirmation. shares compounds with NR1D1 modulator. Rev-erb alpha FITC-DNA binding, fluorescence polarization, 90 min. activation, % at 25 µM. 3,000 tested, 61% active. AID 1259319;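 active means activation at or above a set limit, or at least 3 SD above the negative control mean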
RORg counter: counter-screen for Rev-erb alpha modulators: RORgamma DNA binding; AID 1259320; purified RORgamma protein-FITC-DNA binding, fluorescence polarization; shares compounds with NR1D1 modulator; IC50, µM; 910 tested, 8% active;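 active means Compounds whose fitted half-maximal concentration for disrupting protein-DNA binding is below 10 micromolar; the record names Rev-erb in its text, so the target is in doubt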
Large screens that a line does not name were inactive (follow-up assays come after a bar, where shown). Compounds with a hit are over-represented: about 1.6% of the library has one in this group of screens.

COC1CC2C=C(C)C=CC=CC(=O)NC(c3ccccc3)CC=CCCC(O)CC(=O)C2=C1O (stereo not drawn)	NR2E3 ag-1 102.7 (no result: PKA-R1A act, NR2E3 ag-2, PKA-R2B activ) | NR2E3 ag confirm 98.5 | VP16 counter 95.4
O=C1NC(=O)N(c2ccc3c(c2)OCO3)C(=O)/C1=C/c1ccc(N2CCCC2)o1	none
N#CCC[C@@H]1CC[C@]2(CCCN(Cc3ccccn3)C2)O1	none (no result: PKA-R1A act, PG9 Ab binder, NR2E3 ag-1, NR2E3 ag-2, PKA-R2B activ)
CCn1c(O)c(C=Nc2ccc(S(N)(=O)=O)cc2)c(=O)[nH]c1=S	PG9 Ab binder 25.3 | PG9 bind confirm 91.7 | PGV04 counter 92.0
Cn1cc(/C=C2\C(=O)NC(=O)N(c3ccccc3)C2=O)c2ccccc21	PG9 Ab binder 11.2 | PG9 bind confirm inactive | PGV04 counter 20.4
COc1ccc(CCn2c(O)c(C=Nc3ccc(F)cc3)c(=O)[nH]c2=O)cc1OC	NR1D1 modulator 130.3 (no result: PKA-R1A act, PKA-R2B activ) | NR1D1 mod conf 69.1 | RORg counter inactive
Cc1cc(OCC(=O)O)c2c3c(c(=O)oc2c1)CCCC3	none
COC(=O)c1ccc(COc2cc(C)cc3oc(=O)c4c(c23)CCCC4)o1	none
Clc1cc(Cl)cc(CN2Cc3ccccc3-n3nncc3C2)c1	none (no result: PKA-R1A act, PG9 Ab binder, NR2E3 ag-1, NR2E3 ag-2, PKA-R2B activ)
CCC(CO)NC(=O)C1C=C2c3cccc4[nH]cc(c34)CC2N(C)C1 (stereo not drawn)	PG9 Ab binder 14.3 | PG9 bind confirm 11.6 | PGV04 counter 15.1
CC(N)C(=O)NC1C2C(=C(O)CC(O)C2O)C(=O)OC1(C)C(Cl)Cl (stereo not drawn)	NR2E3 ag-1 98.1 (no result: NR2E3 ag-2) | NR2E3 ag confirm 96.1 | VP16 counter 91.9
O=C(/C=C/c1c[nH]c2ccccc12)c1c(O)n(CCc2ccccc2)c(=O)[nH]c1=O	NR1D1 modulator 38.8 (no result: PKA-R1A act, PKA-R2B activ) | NR1D1 mod conf inactive
COC(=O)C1=C(c2ccc(F)cc2F)C[C@@H]2CC[C@H]1N2C(=O)NCCCOC(C)C	NR1D1 modulator 19.4 | NR1D1 mod conf inactive
CCCOC(=O)COc1cc(C)cc2oc(=O)c3c(c12)CCC3	PG9 Ab binder 9.9 | PG9 bind confirm 22.9 | PGV04 counter 29.5
CCn1c(O)c(C=NCc2ccccc2)c(=O)[nH]c1=S	PG9 Ab binder 10.8 | PG9 bind confirm 27.7 | PGV04 counter 37.1
CCN1C(=O)C(=Cc2ccc(N3CCOCC3)o2)C(=O)N(CC)C1=S	none
O=c1[nH]c(O)c(N=Nc2cc([N+](=O)[O-])ccc2O)c(=O)[nH]1	NR1D1 modulator 19.8 | NR1D1 mod conf inactive
CC(C)C[C@H]1N=C(c2ccccc2)c2ccccc2N(CC(=O)NC(C)(C)C)C1=O	none (no result: PKA-R1A act, PG9 Ab binder, NR2E3 ag-1, NR2E3 ag-2, PKA-R2B activ)
CN1/C(=C\C=C2C(=O)NC(=O)NC2=O)C(C)(C)c2ccccc21	NR1D1 modulator 19.7 | NR1D1 mod conf inactive
Cc1cccc(C(C)c2cnc[nH]2)c1C (stereo not drawn)	none (no result: PKA-R1A act, PG9 Ab binder, NR2E3 ag-1, NR2E3 ag-2, PKA-R2B activ)
O=C(c1cccs1)c1cn(Cc2ccccc2Cl)c2ccccc12	none
COC(=O)C1=C(c2ccc(F)cc2F)C[C@@H]2CC[C@H]1N2C(=O)NCCO	none
CCn1c(O)c(C=Nc2ccc(S(N)(=O)=O)cc2)c(=O)n(CC)c1=S	PG9 Ab binder 54.3 | PG9 bind confirm 68.7 | PGV04 counter 86.0
COC(=O)c1cccc(N=Cc2c(O)n(Cc3ccc(F)cc3)c(=O)[nH]c2=O)c1	NR1D1 modulator 615.7 (no result: PKA-R1A act, PKA-R2B activ) | NR1D1 mod conf 21.6
CC[C@@H](CO)NC(=O)[C@@H]1C=C2c3cccc4c3c(cn4C)C[C@H]2N(C)C1	none
CCCCCn1c(=O)c(C(=O)Nc2ccccc2S(N)(=O)=O)c(O)c2ccccc21	PG9 Ab binder 69.2, NR1D1 modulator 42.9 | PG9 bind confirm 79.2 | PGV04 counter 83.2 | NR1D1 mod conf inactive
C[N+]1=C(N)NC2=C3CCCCC3ONC2C1 (stereo not drawn)	none (no result: PKA-R1A act, PG9 Ab binder, NR2E3 ag-1, NR2E3 ag-2, PKA-R2B activ)
COc1ccc([C@@H]2C[C@H]3[C@@H](CN2)CON3C)cc1	none (no result: PKA-R1A act, PG9 Ab binder, NR2E3 ag-1, NR2E3 ag-2, PKA-R2B activ)
NS(=O)(=O)c1ccc(N=Cc2c(O)n(C3CCCCC3)c(=O)n(C3CCCCC3)c2=O)cc1	none
CC(NC(=O)OC1CC2CCC1(C)C2(C)C)P(=O)(Oc1ccccc1)Oc1ccccc1 (stereo not drawn)	none (no result: PKA-R1A act, PG9 Ab binder, NR2E3 ag-1, NR2E3 ag-2, PKA-R2B activ)
CCCCCCn1c(O)c(C=Nc2ccccc2N2CCOCC2)c(=O)[nH]c1=S	NR1D1 modulator 53.5 (no result: PKA-R1A act, PKA-R2B activ) | NR1D1 mod conf inactive
CC1=CC(C)CC(C)OC(=O)CC(c2ccc(O)cc2)NC(=O)C(Cc2c(Br)[nH]c3ccccc23)N(C)C(=O)C(C)NC(=O)C(C)C1 (stereo not drawn)	none (no result: NR2E3 ag-2) | NR2E3 ag confirm inactive | VP16 counter inactive
O=C(NCCN1CCC2(CC1)C(=O)NCN2c1ccccc1)c1ccc(F)cc1	none (no result: PKA-R1A act, NR2E3 ag-1, NR2E3 ag-2, PKA-R2B activ)
N#Cc1ccccc1Cn1cc(C(=O)c2cccs2)c2ccccc21	NR1D1 modulator 25.0 | NR1D1 mod conf inactive
CCOc1ccc(N2C(=O)NC(=O)/C(=C\c3ccc(N4CCCCC4)o3)C2=O)cc1	NR1D1 modulator 28.9 | NR1D1 mod conf 32.8
CCOc1cc(C)cc2oc(=O)c3c(c12)CCCC3	NR1D1 modulator 27.1 | NR1D1 mod conf inactive
O=C(O)c1ccc(N=Cc2c(O)n(Cc3ccc(F)cc3)c(=O)[nH]c2=O)cc1	none
CC[C@@H](CO)NC(=O)[C@@H]1C=C2c3cccc4[nH]cc(c34)C[C@H]2N(C)C1	PG9 Ab binder 15.8 (no result: NR2E3 ag-2) | PG9 bind confirm 21.3 | PGV04 counter 33.2
CCCCCCCn1c(=O)c(C(=O)Nc2cnccn2)c(O)c2ccccc21	NR1D1 modulator 47.9 | NR1D1 mod conf 43.1 | RORg counter inactive
CN1C(=O)C(=Cc2ccc(N3CCOCC3)o2)C(=O)N(C)C1=S	NR1D1 modulator 39.0 | NR1D1 mod conf 44.2 | RORg counter inactive
